The record followed here is ChEMBL document CHEMBL1142067, “Antiparasitic drug nitazoxanide inhibits the pyruvate oxidoreductases of Helicobacter pylori, selected anaerobic bacteria and parasites, and Campylobacter jejuni” (Antimicrob Agents Chemother, 2007).

Calls of active or inactive are those of the source. The calls are words filed in the database; no cut-off is given here.

One may read the Ki as a dissociation constant, usually derived from enzyme kinetics or from competition with a known ligand. Usually inhibition stands for the share of the control response that was lost under treatment. As a reminder, the Km is the substrate concentration at which the rate is half of its maximum. A word on the MIC: it is the least concentration at which growth counts as inhibited. Lower therefore signals inhibition by little substance. As a reminder, the Inhibition is how much of the control response was suppressed.

The subject of test [1] is Escherichia coli. The test can be described thus: Growth inhibition of Escherichia coli CC104 expressing rdxA after 16 hrs relative to Escherichia coli with pBSK. It is filed as functional, organism-based. The essentials: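 E. coli CC104 carrying pGS950 (expresses H. pylori rdxA) or empty pBSK was grown in 2% glucose minimal (MinA) liquid medium with drug at 0, 5, 10 or 15 µg/ml. Turbidity at 660 nm was read at 16 h in triplicate cultures, normalized to the no-drug control, and expressed as percent growth inhibition (mean and standard deviation).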

Test [2] deals with T1, Pyruvate-flavodoxin oxidoreductase (Campylobacter jejuni subsp. jejuni) (UniProt Q0P8E1).
T1 sequence (whole entry): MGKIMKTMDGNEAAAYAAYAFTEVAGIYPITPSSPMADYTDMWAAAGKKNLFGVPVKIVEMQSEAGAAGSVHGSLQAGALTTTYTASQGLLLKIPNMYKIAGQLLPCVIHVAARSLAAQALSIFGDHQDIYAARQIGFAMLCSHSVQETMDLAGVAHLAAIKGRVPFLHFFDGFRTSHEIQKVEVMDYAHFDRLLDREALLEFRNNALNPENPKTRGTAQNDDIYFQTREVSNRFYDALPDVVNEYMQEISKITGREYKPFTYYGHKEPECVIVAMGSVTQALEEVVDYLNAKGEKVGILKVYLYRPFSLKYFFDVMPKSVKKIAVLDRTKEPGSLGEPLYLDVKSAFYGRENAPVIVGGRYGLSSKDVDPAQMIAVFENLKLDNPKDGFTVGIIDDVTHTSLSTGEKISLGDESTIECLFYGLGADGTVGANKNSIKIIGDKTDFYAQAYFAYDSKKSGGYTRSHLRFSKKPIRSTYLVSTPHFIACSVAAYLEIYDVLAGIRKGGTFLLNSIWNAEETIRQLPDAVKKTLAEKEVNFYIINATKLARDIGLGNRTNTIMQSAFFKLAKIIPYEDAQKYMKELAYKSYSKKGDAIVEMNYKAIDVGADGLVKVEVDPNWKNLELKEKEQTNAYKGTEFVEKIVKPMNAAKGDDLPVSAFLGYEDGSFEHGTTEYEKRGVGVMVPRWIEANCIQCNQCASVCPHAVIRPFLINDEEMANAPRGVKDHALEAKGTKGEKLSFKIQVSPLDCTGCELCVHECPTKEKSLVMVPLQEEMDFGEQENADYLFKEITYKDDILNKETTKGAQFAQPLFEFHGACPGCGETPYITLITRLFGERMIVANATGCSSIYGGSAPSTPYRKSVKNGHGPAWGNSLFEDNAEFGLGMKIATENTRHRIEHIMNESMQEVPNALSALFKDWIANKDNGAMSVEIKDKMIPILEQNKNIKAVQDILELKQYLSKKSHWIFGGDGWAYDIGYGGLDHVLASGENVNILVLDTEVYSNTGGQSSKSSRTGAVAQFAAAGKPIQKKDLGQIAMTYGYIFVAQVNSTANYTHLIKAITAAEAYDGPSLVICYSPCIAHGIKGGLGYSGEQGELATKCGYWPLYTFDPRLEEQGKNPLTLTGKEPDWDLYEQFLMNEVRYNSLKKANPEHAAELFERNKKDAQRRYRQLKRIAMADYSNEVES
The test is described as follows: Activity of PFOR in Campylobacter jejuni at anaerobic condition. The essentials:
(§1)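 Cell-free extracts, high-speed supernatant after sonication (parasites: sonication or glass homogenizer). PFOR assayed anaerobically at 25°C in 100 mM potassium phosphate pH 7.4 with 10 mM pyruvate, 0.18 mM CoA, 1 mM MgCl2 and 5 µM TPP. Acceptor was 5 mM benzyl viologen (546 nm) or NTZ (decrease at 418 nm). Enzyme added last. Triplicate means, per mg Bradford protein.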

For test [3], the system named is Entamoeba histolytica. The test can be described thus: Activity of PFOR in Entamoeba histolytica at anaerobic condition. The essentials:
as §1

Test [4] has as its system Clostridioides difficile. The test is described as follows: Activity of PFOR in Clostridium difficile at anaerobic condition. The essentials: as §1
For test [5], the system named is Giardia duodenalis. The test can be described thus: Activity of PFOR in Giardia intestinalis at anaerobic condition. The essentials:
as §1

For test [6], the target named is T2, Pyruvate-flavodoxin oxidoreductase (Clostridium perfringens (strain SM101 / Type A)) (UniProt Q0SRB6).
T2 sequence (whole entry): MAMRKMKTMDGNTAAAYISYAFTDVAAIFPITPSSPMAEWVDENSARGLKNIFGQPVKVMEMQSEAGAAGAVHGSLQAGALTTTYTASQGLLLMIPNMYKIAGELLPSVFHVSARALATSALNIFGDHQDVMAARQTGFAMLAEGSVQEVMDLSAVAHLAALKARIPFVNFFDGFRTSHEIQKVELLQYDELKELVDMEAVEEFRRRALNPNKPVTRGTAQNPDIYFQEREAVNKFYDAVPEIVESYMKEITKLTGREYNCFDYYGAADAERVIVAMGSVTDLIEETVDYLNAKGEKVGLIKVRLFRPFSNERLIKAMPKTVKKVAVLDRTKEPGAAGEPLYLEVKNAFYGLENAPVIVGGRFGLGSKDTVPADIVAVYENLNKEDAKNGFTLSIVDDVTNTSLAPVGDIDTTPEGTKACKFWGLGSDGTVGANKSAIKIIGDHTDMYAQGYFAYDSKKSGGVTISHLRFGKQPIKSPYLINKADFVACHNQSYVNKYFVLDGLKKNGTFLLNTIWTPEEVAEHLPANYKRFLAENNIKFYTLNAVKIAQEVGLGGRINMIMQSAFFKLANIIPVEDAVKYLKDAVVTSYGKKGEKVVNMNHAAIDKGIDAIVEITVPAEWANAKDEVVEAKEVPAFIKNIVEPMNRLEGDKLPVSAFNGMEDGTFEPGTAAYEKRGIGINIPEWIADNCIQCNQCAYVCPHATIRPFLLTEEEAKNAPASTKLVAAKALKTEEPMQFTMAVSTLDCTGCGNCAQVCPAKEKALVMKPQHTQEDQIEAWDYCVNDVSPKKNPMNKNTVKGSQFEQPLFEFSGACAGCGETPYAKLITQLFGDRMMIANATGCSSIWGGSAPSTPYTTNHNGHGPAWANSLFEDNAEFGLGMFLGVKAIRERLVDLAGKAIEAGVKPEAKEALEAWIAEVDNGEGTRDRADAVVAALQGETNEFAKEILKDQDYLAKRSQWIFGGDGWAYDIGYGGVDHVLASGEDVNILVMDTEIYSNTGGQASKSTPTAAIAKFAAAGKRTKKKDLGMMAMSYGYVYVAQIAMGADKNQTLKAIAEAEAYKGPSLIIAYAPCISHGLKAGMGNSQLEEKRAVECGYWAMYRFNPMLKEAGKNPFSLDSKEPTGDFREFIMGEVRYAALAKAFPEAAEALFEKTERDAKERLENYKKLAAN
The test is described as follows: Activity of PFOR in Clostridium perfringens at anaerobic condition. The essentials: as §1

Test [7] concerns Helicobacter pylori. The test is described as follows: Activity of PFOR in Helicobacter pylori at anaerobic condition. The essentials: as §1
In test [8] the test system is Trichomonas vaginalis. The test can be described thus: Activity of PFOR in Trichomonas vaginalis at anaerobic condition. The essentials: as §1
The target of test [9] is T3, Pyruvate-flavodoxin oxidoreductase (Campylobacter jejuni subsp. jejuni, UniProt Q0P8E1).
T3 sequence (Q0P8E1 whole entry): T1 sequence (whole entry)
The test can be described thus: Inhibition of PFOR Campylobacter jejuni. The essentials: (§2)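 PFOR in extracts or partly purified enzyme, standard anaerobic assay at 25°C with excess benzyl viologen (5 mM). Initial velocities of BV reduction at 546 nm measured at each NTZ level (0 to 264 µM). Plotted as 1/V against inhibitor concentration to derive Ki. Triplicate.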

A short description of test [10]: Inhibition of PFOR Helicobacter pylori. The essentials: as §2
Test [11] has as its system Entamoeba histolytica. The test can be described thus: Inhibition of Entamoeba histolytica PFOR cloned in Escherichia coli assessed as [14C]pyruvate decarboxylation by BV assay.
Test [12] concerns Escherichia coli. The test is described as follows: Inhibition of Escherichia coli JVQ2 PDH at 20 uM.
The nature of test [13]: Inhibition of PFOR Trichomonas vaginalis. The essentials:
as §2

In test [14] the test system is Escherichia coli. The test can be described thus: Growth inhibition of Escherichia coli. It is filed as functional.
Test [15] deals with Escherichia coli. The test is described as follows: Growth inhibition of Escherichia coli pBSK after 16 hrs. It is filed as functional. The essentials: (§3)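 E. coli CC104 carrying pGS950 (H. pylori rdxA) or empty pBSK, grown in 2% glucose MinA liquid medium with drug at 0, 5, 10 or 15 µg/ml. Turbidity at 660 nm read at 16 h in triplicate and expressed as a percentage of the no-drug control.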

Test [16] has as its system Escherichia coli. The test is described as follows: Growth inhibition of Escherichia coli CC104 expressing rdxA gene after 16 hrs. It is filed as functional. The essentials:
as §3

A short description of test [17]: Inhibition of PFOR Entamoeba histolytica. The essentials: as §2

In the case of `Cc1ncc([N+](=O)[O-])n1CCO`, the outcome in test [1] was Active.
Turning to `c1ccc(C[n+]2ccc(-c3cc[n+](Cc4ccccc4)cc3)cc2)cc1`, the Activity in test [2] is 115 nmol/mg/min; in test [3] it was 742 nmol/mg/min; in test [4] it was 106 nmol/mg/min; in test [5] it was 62.5 nmol/mg/min; in [6], 225 nmol/mg/min; in test [7], 127 nmol/mg/min. The same compound showed an Activity in test [8] of 52.5 nmol/mg/min.
On to `CC(=O)Oc1ccccc1C(=O)Nc1ncc([N+](=O)[O-])s1` [NITAZOXANIDE], for which the Ki in test [9] is 10.5 µM; in [10], 4.5 µM; in test [13], 2.2 µM; in [17], 10 µM. Besides, the result in [11] was Active. Also, the Activity in test [2] is 20 nmol/mg/min; in test [3], 19 nmol/mg/min; in test [4], 18.8 nmol/mg/min; in [5], 41.5 nmol/mg/min; in [6], 56.5 nmol/mg/min; in test [7], 8.5 nmol/mg/min. In addition, in test [12], the inhibition came out at 22%. Moreover, in test [5], the Michaelis constant (Km) is 44 µM. The compound also registered an MIC in [14] greater than 32 mg/L. The Inhibition in test [15] and in test [16] was 35% each time.
